The record followed here is ChEMBL document CHEMBL1154176, “Thiazolidinedione derivatives as PTP1B inhibitors with antihyperglycemic and antiobesity effects” (Bioorg Med Chem Lett, 2009).

For assay [1], the target named is T1, Tyrosine-protein phosphatase non-receptor type 1 (Homo sapiens, UniProt P18031).
T1 sequence (P18031 whole entry): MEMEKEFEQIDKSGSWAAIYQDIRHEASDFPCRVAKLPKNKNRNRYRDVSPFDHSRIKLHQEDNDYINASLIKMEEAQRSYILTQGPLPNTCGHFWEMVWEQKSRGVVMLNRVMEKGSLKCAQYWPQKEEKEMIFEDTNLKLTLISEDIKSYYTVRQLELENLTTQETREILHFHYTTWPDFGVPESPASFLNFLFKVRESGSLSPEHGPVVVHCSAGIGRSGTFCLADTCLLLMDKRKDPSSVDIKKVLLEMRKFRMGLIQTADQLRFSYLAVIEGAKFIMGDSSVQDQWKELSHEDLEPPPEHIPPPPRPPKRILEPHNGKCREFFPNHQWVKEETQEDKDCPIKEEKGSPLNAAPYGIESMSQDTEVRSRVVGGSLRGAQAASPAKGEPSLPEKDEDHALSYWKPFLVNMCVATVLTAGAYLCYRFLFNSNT
Description: Inhibition of PTP1B.

Assay [2] addresses T2, Tyrosine-protein phosphatase non-receptor type 2 (Homo sapiens, UniProt P17706).
T2 sequence (P17706 whole entry): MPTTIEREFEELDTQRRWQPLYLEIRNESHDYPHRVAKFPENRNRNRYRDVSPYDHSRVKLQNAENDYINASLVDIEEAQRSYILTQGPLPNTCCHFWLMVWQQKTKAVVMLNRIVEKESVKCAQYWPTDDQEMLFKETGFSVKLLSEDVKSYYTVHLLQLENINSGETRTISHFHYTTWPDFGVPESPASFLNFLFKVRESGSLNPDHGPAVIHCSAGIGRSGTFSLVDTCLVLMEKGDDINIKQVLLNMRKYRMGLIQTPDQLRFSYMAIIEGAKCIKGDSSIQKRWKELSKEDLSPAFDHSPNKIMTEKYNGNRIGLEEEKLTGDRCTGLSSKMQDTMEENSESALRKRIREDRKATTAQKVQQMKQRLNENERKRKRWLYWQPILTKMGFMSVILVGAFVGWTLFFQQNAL
Description: Inhibition of TC-PTP. Summed up: (§1)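 Phosphatase activity was measured as p-nitrophenyl phosphate hydrolysis (2 mM pNPP in the reaction) over a range of inhibitor concentrations to derive IC50. Conditions were identical for all enzymes except enzyme level: PTP1B 40 nM, E. coli-expressed SHP-1 catalytic domain 100 nM, E. coli-expressed YPTP1 15 nM, LAR-D1 and TC-PTP 33 units/mL. Ki was calculated as IC50 = Ki(1+[S]/KM). Mean ± SD of two or more experiments.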

In assay [3] the target is Tyrosine-protein phosphatase non-receptor type 6 (Homo sapiens, UniProt P29350). Description: Inhibition of SHP1 catalytic domain expressed in Escherichia coli. Summed up: as §1
Sequence of Tyrosine-protein phosphatase non-receptor type 6 (P29350 whole entry, the tested form may be a part): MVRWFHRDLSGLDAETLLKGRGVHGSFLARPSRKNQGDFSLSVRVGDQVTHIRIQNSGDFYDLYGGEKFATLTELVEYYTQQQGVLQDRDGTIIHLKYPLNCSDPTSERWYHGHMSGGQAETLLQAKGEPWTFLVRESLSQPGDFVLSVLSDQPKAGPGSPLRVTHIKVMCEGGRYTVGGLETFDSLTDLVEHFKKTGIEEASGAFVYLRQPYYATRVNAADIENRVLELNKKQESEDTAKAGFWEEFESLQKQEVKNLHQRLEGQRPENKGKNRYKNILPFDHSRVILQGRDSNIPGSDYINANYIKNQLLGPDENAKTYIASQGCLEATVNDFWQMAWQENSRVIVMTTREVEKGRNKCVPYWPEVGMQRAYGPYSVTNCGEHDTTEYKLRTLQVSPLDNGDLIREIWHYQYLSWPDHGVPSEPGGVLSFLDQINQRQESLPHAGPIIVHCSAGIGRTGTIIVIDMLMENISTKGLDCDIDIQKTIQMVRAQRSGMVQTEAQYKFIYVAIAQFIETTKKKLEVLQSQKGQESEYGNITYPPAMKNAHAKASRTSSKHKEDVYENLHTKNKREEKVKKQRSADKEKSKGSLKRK
For assay [4], the target named is Receptor-type tyrosine-protein phosphatase F (Homo sapiens, UniProt P10586). Briefly: Inhibition of membrane proximal catalytic domain of LAR. Summed up:
as §1

Assay [5] can be described thus: Inhibition of Yersinia YOP. The essentials: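 Purchased YOP enzyme at 50 units (manufacturer's definition)/mL, with p-nitrophenyl phosphate substrate at 2 mM in the reaction mixture. pNPP hydrolase activity was measured across a range of inhibitor concentrations to derive IC50. Ki was obtained from IC50 = Ki(1 + [S]/KM). Values are mean and SD of two or more experiments.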

Assay [6] in a line: Inhibition of yeast PTP1. Set-up: species or system Saccharomyces cerevisiae. Summed up:
as §1

Assay [7] can be described thus: Selectivity for PTP1B over TC-PTP.
A short description of assay [8]: Selectivity for PTP1B over membrane proximal catalytic domain of LAR.
Assay [9] can be described thus: Selectivity for PTP1B over yeast PTP1.
Assay [10] relates to Mus musculus. Description: Antiobesity activity in high fat diet-induced obese C57BL/6J Jms Slc mouse model assessed as body weight gain at 143 mg/kg/day, po for 4 weeks administered with high fat diet (Rvb= 4.88 +/- 0.46 g). In kind it is functional. The essentials:
(§2)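 Male C57BL/6J Jms Slc mice were acclimatized 1 wk on low-fat diet (10% kcal fat), then fed high-fat diet (45% kcal fat) ad libitum for 8 wk. They were split into groups of equal mean body weight and given HFD or HFD with drug mixed into the food (2.0 g/kg diet; DMSO plus 1% aqueous polyglycerol fatty acid ester) for 4 wk. Read-outs: weight gain and feed efficiency (weight gain/kcal ×100).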

The subject of assay [11] is Mus musculus. Briefly: Antiobesity activity in high fat diet-induced obese C57BL/6J Jms Slc mouse model assessed as decrease in body weight gain per kilocalories of food intake at 143 mg/kg/day, po for 4 weeks administered with high fat diet. Type of assay: functional. Set-up: scale not given: the % may be the effect or the level left. Summed up:
as §2

Assay [12] deals with Mus musculus. Description: Antiobesity activity in high fat diet-induced obese C57BL/6J Jms Slc mouse model assessed as epididymal fat at 143 mg/kg/day, po for 4 weeks administered with high fat diet followed by 5 days recovery period on their own high fat diet with drug (Rvb= 1.87 +/- 0.08 g). In kind it is functional. Summed up:
(§3)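 Obesity was induced by HFD (45% kcal fat) for 8 wk, followed by 4 wk of HFD or HFD with drug in the diet (2.0 g/kg diet). After the glucose tolerance test, mice stayed on their diets for 5 d more and were fasted overnight. Epididymal and retroperitoneal fat pads were excised and weighed. Significance versus HFD by one-way ANOVA.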

Assay [13] relates to Mus musculus. Description: Antiobesity activity in high fat diet-induced obese C57BL/6J Jms Slc mouse model assessed as retroperitoneal fat at 143 mg/kg/day, po for 4 weeks administered with high fat diet followed by 5 days recovery period on their own high fat diet with drug (Rvb= 0.69 +/- 0.06 g). In kind it is functional. Summed up: as §3
The test system of assay [14] is Mus musculus. Briefly: Hypoglycemic activity in high fat diet-induced obese C57BL/6J Jms Slc mouse model assessed as reduction in fasting blood glucose level at 143 mg/kg/day, po for 4 weeks administered with high fat diet measured after 6 hrs of fasting. Type of assay: functional, organism-based. The essentials: (§4)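 After 8 wk of HFD and 4 wk of HFD with drug in the diet (2.0 g/kg diet), mice were fasted 6 h. Fasting blood glucose was taken at 0 min, glucose was then injected intraperitoneally, and tail blood was sampled at timed intervals up to 120 min.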

For assay [15], the system named is Mus musculus. Description: Hypoglycemic activity in high fat diet-induced obese C57BL/6J Jms Slc mouse model at 143 mg/kg/day, po for 4 weeks administered with high fat diet by glucose tolerance test. Type of assay: functional, organism-based. Summed up: as §4
The test system of assay [16] is Mus musculus. Briefly: Hypoglycemic activity in high fat diet-induced obese C57BL/6J Jms Slc mouse model assessed as total cholesterol level at 143 mg/kg/day, po for 4 weeks administered with high fat diet followed by 5 days recovery period on their own high fat diet with drug (Rvb= 152 +/- 6 mg/dL). In kind it is functional. Summed up: (§5)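 HFD-obese mice (8 wk HFD) received HFD with drug in the diet (2.0 g/kg diet) for 4 wk, then continued 5 d on their diets. After an overnight fast and anesthesia, blood was taken by cardiac puncture. Serum triglyceride and total cholesterol were measured by enzymatic kits, and NEFA by a half-micro test kit. Mean ± SD, n = 8/group; one-way ANOVA.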

Assay [17] deals with Mus musculus. Briefly: Hypoglycemic activity in high fat diet-induced obese C57BL/6J Jms Slc mouse model assessed as triglyceride level at 143 mg/kg/day, po for 4 weeks administered with high fat diet followed by 5 days recovery period on their own high fat diet with drug (Rvb= 124 +/- 16 mg/dL). In kind it is functional. Summed up:
as §5

Assay [18] has as its system Mus musculus. Briefly: Hypoglycemic activity in high fat diet-induced obese C57BL/6J Jms Slc mouse model assessed as non-esterified free fatty acid level at 143 mg/kg/day, po for 4 weeks administered with high fat diet followed by 5 days recovery period on their own high fat diet with drug (Rvb= 0.71 +/- 0.22 mM). In kind it is functional. The essentials:
as §5

Molecules are shown by their SMILES. Calls of active or inactive are those of the source. The rule behind the calls is not given here. Bounds are passed on as bounds.

Sequence of Receptor-type tyrosine-protein phosphatase F (P10586 whole entry, the tested form may be a part): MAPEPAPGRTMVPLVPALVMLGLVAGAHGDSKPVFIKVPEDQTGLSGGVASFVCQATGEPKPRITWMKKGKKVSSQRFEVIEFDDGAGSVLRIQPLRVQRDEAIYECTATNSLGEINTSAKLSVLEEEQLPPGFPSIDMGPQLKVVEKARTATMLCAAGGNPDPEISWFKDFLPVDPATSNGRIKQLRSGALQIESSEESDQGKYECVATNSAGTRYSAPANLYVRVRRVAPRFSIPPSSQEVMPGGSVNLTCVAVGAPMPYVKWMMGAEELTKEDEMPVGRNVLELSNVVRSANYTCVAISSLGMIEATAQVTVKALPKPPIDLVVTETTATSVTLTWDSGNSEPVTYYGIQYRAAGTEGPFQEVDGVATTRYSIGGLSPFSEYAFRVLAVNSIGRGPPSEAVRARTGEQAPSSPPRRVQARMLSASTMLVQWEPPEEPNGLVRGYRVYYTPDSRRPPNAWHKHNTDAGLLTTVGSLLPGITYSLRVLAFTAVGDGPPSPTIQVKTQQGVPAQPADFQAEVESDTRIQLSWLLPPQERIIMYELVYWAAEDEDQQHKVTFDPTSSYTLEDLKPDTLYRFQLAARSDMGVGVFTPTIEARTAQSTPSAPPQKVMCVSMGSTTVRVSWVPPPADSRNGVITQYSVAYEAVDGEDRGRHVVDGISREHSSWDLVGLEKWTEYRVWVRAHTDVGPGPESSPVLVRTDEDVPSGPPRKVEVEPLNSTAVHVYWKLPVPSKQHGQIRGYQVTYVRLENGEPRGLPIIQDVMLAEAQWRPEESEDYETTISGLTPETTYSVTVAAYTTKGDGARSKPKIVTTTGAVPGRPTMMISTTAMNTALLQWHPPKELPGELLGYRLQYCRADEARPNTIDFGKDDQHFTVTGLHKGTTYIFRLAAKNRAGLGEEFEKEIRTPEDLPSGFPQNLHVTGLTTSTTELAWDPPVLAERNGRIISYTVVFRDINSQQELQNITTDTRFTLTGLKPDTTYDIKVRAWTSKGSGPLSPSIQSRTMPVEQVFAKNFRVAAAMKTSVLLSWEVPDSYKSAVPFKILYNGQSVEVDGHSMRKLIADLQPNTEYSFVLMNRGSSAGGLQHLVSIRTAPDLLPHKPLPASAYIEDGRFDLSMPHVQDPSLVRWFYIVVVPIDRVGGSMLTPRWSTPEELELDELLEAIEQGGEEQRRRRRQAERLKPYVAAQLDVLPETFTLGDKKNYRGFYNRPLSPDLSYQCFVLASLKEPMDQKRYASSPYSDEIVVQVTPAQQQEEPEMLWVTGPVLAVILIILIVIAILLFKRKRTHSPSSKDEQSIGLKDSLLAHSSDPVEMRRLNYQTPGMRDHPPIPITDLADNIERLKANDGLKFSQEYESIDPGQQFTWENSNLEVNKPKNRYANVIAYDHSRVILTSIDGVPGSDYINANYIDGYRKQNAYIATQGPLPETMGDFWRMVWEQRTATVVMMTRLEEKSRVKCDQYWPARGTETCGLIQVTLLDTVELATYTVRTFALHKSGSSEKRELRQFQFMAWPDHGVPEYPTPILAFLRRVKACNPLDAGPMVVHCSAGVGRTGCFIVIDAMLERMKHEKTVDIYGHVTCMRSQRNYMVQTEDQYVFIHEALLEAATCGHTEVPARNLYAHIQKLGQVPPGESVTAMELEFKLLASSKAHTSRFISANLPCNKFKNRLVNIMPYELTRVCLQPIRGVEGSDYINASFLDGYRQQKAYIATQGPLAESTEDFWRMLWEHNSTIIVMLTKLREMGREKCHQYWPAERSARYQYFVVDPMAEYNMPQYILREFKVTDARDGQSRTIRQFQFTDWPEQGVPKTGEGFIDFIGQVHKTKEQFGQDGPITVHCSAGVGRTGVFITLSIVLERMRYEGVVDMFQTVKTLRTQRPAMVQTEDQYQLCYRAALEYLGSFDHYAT

For `O=C1NC(=O)/C(=C/c2cc(Br)ccc2OCc2cc(C(F)(F)F)cc(C(F)(F)F)c2)S1`, the IC50 in assay [1] was 5 µM; in assay [2], 16 µM; in assay [3] it was 5.8 µM; in [4] it was above 100 µM; in assay [5], 6 µM; in assay [6], 18 µM. The Ki in assay [1] came out at 2.1 µM; in assay [2], 4.5 µM; in [3], 2.2 µM; in assay [6], 7.7 µM. In addition, the fold change (FC) in assay [7] was 2.2; in [8], above 20; in assay [9] it was 3.7. For the same compound, the Activity in the assay with Mus musculus [10] came to 2.16 g; with Mus musculus [11], 0.68%; in the assay with Mus musculus [12] it was 1.27 g; in the assay on Mus musculus [13], 0.42 g; in the assay on Mus musculus [16], 125 mg/dL; in the assay with Mus musculus [17], 78 mg/dL. Also, in the assay on Mus musculus [18], the Activity was 0.22 mM. Moreover, the outcome in the assay with Mus musculus [14] was inactive. Moreover, in the assay with Mus musculus [15], the result was Active.

Turning to `O=C1NC(=O)/C(=C/c2ccc(OCc3ccccc3)cc2)S1`, in assay [1], 64 µM corresponded to half-maximal inhibition (IC50).

Turning to `O=C1NC(=O)/C(=C/c2cc(Br)ccc2OCc2cccc(C(F)(F)F)c2)S1`, the IC50 in assay [1] amounted to 8 µM.

With `O=C1NC(=O)/C(=C/c2cc(Br)ccc2OCc2ccccc2C(F)(F)F)S1`, half-maximal inhibition in [1] (IC50) was put at 8 µM.

As for `O=C1NC(=O)/C(=C/c2ccc(OCc3ccc(F)cc3)cc2)S1`, in assay [1], inhibition was half-maximal at 68 µM (IC50).

In [1], `O=C1NC(=O)/C(=C/c2ccc(OCc3ccccc3)c(-c3ccccc3)c2)S1` returned an IC50 of 9 µM.

The compound `O=C1NC(=O)/C(=C/c2cc(Br)ccc2OCc2ccc(C(F)(F)F)cc2)S1` yielded an IC50 in assay [1] of 8 µM.

With `O=C1NC(=O)/C(=C/c2ccc(OCc3ccc(F)cc3)c(Br)c2)S1`, in assay [1], half-maximal inhibition (IC50) required 11 µM.

`O=C1NC(=O)/C(=C/c2cc(F)ccc2OCc2cc(C(F)(F)F)cc(C(F)(F)F)c2)S1` displayed an IC50 in assay [1] of 8 µM.

`O=C1NC(=O)/C(=C/c2ccc(OCc3ccccc3)c(Br)c2)S1` came in with an IC50 in assay [1] of 15 µM.

`O=C1NC(=O)/C(=C/c2ccc(OCc3ccc(C(F)(F)F)cc3)c(-c3ccccc3)c2)S1`: half-maximal inhibition in assay [1] (IC50) was put at 6 µM.

The compound `O=C1NC(=O)/C(=C/c2cc(-c3ccccc3)ccc2OCc2ccccc2)S1` returned an IC50 in assay [1] of 16 µM.

For the compound `CN(CCOc1ccc(CC2SC(=O)NC2=O)cc1)c1ccccn1` (stereo unspecified) [ROSIGLITAZONE], in [1], half-maximal inhibition (IC50) required 400 µM.

In assay [1], `O=C1NC(=O)/C(=C/c2ccc(OCc3ccc(C(F)(F)F)cc3)cc2)S1` had an IC50 of 14 µM.

`O=C1NC(=O)/C(=C/c2ccc(OCc3ccc(C(F)(F)F)cc3)c(Br)c2)S1` yielded an IC50 in [1] of 5 µM.

Regarding `O=C1NC(=O)/C(=C/c2cc(Br)ccc2OCc2ccccc2)S1`, the IC50 in assay [1] was 9 µM.

In assay [1], `Cc1c(C)c2c(c(C)c1O)CCC(C)(COc1ccc(CC3SC(=O)NC3=O)cc1)O2` (stereo unspecified) [TROGLITAZONE] gave an IC50 of 55 µM.

`CCc1ccc(CCOc2ccc(CC3SC(=O)NC3=O)cc2)nc1` (stereo unspecified) [PIOGLITAZONE]: the midpoint of inhibition in assay [1], the IC50, lay at 220 µM.

`O=C1NC(=O)/C(=C/c2cc(F)ccc2OCc2ccc(C(F)(F)F)cc2)S1` came in with an IC50 in assay [1] of 15 µM.

In the case of `O=C1NC(=O)/C(=C/c2cc(Br)ccc2OCc2ccc(F)cc2)S1`, in assay [1], the IC50 worked out at 23 µM.
